Experimental data: ChEMBL document CHEMBL1145179, “Synthesis and enzyme-specific activation of carbohydrate-geldanamycin conjugates with potent anticancer activity” (J Med Chem, 2005)

Key:
Assay type in all cases: functional, cell-based
[1] = tested on: K562; assay: Inhibitory concentration against human leukemia K562 cell lines
In short: (§1)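 MTS assay. Cells (2000-10 000) seeded in RPMI-1640 and grown 24 h, then exposed to various concentrations for 72 h at 37 °C under 5% CO₂. MTS (2 mg/ml) with PMS (25 µM) added for 3 h at 37 °C, and formazan read at 490 nm. IC50 taken from dose-response curves of % growth vs untreated control.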

[2] = tested on: HT-29; assay: Inhibitory concentration against human colorectal carcinoma HT-29 cell lines; in short: as §1
[3] = tested on: MCF7; assay: Inhibitory concentration against human Breast cancer MCF-7 cell lines; in short: as §1
[4] = tested on: SW-620; assay: Inhibitory concentration against human colorectal carcinoma SW620 cell lines; in short: as §1
[5] = tested on: MCF7; assay: Inhibitory concentration against human breast cancer MCF-7 cell lines; in short: as §1

SMILES | IC50 [1] [µM] | IC50 [2] [µM] | IC50 [3] [µM] | IC50 [4] [µM] | IC50 [5] [µM]
COC1/C=C\C=C(/C)C(=O)NC2=CC(=O)C(NCCCCCO[C@@H]3O[C@@H](CO)[C@H](O)[C@H](O)[C@@H]3O)=C(C[C@@H](C)C[C@H](OC)[C@H](O)C(C)/C=C(\C)[C@@H]1OC(N)=O)C2=O (stereo partly drawn) | > 19 | > 13 | > 17 | > 13 | 
COC1/C=C\C=C(/C)C(=O)NC2=CC(=O)C(NCCOCCO[C@@H]3O[C@@H](CO)[C@H](O)[C@H](O)[C@@H]3O)=C(C[C@@H](C)C[C@H](OC)[C@H](O)C(C)/C=C(\C)[C@@H]1OC(N)=O)C2=O (stereo partly drawn) | > 15 | > 13 | > 22 | > 11 | 
COC1/C=C\C=C(/C)C(=O)NC2=CC(=O)C(NCCO[C@@H]3O[C@@H](CO)[C@@H](O[C@@H]4O[C@@H](CO)[C@H](O)[C@H](O)[C@@H]4O)[C@H](O)[C@@H]3O)=C(C[C@@H](C)C[C@H](OC)[C@H](O)C(C)/C=C(\C)[C@@H]1OC(N)=O)C2=O (stereo partly drawn) | > 25 | > 25 | > 22 | > 20 | 
COC1/C=C\C=C(/C)C(=O)NC2=CC(=O)C(NCCCO[C@@H]3O[C@@H](CO)[C@H](O)[C@H](O)[C@@H]3O)=C(C[C@@H](C)C[C@H](OC)[C@H](O)C(C)/C=C(\C)[C@@H]1OC(N)=O)C2=O (stereo partly drawn) | > 14 | > 6 | > 12 | > 14 | 
COC1/C=C\C=C(/C)C(=O)NC2=CC(=O)C(NCCO[C@@H]3O[C@@H](CO)[C@H](O)[C@H](O)[C@@H]3O)=C(C[C@@H](C)C[C@H](OC)[C@H](O)C(C)/C=C(\C)[C@@H]1OC(N)=O)C2=O (stereo partly drawn) | > 23 | > 14 | > 25 | > 8 | 

These reach a lower IC50 [1]. Values come first.

IC50 [1] [µM] | IC50 [2] [µM] | IC50 [3] [µM] | IC50 [4] [µM] | IC50 [5] [µM] | SMILES
0.381 | 0.105 | 0.754 | 0.0702 |  | COC1/C=C\C=C(/C)C(=O)NC2=CC(=O)C(NCCO[C@@H]3O[C@@H](CO)[C@@H](O)[C@H](O)[C@@H]3O)=C(C[C@@H](C)C[C@H](OC)[C@H](O)C(C)/C=C(\C)[C@@H]1OC(N)=O)C2=O (stereo partly drawn)
0.0221 | 0.0245 |  | 0.0062 | 0.0065 | COC1=C2C[C@@H](C)C[C@H](OC)[C@H](O)[C@@H](C)/C=C(\C)[C@H](OC(N)=O)[C@@H](OC)/C=C\C=C(/C)C(=O)NC(=CC1=O)C2=O [GELDANAMYCIN]
